Laboratory results from ChEMBL document CHEMBL4017460, “A Tobramycin Vector Enhances Synergy and Efficacy of Efflux Pump Inhibitors against Multidrug-Resistant Gram-Negative Bacteria” (J Med Chem, 2017).
Values after ≈ are worked out from the molar mass of the structure shown. Active and inactive are the calls of the source. The rule behind the calls is not given here.

Tests used:
Enterobacter cloacae [1] = assay: Antibacterial activity against Enterobacter cloacae isolate 117029 after 18 to 24 hrs by microbroth dilution assay; type: functional
Method in brief: (§1)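 Checkerboard in MHB: antibiotic 2-fold diluted along one axis, test agent 2-fold diluted along the other. Overnight culture standardized to 0.5 McFarland in saline, diluted 1:50 in MHB, added to wells, incubated 37 °C for 18 h. MIC is the lowest concentration with no growth. FIC = MIC in combination / MIC alone; FIC index = sum of both FICs.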

Pseudomonas aeruginosa [2] = assay: Inhibition of RND efflux pump in Pseudomonas aeruginosa isolate P260-97103 assessed as potentiation of minocycline-induced antibacterial activity by measuring minocycline MIC at 0.25 times antibacterial MIC after 18 to 24 hrs by microbroth dilution assay (reference value: 8 to 16 ug/ml)
Method in brief: as §1, with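 “broth microdilution:” for “in MHB:”, “adjuvant” for “test agent”, “wells,” for “wells, incubated”, “FICI” for “FIC index”, “the two FICs; FICI ≤0.5 is synergy.” for “both FICs.”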

Pseudomonas aeruginosa [3] = assay: Inhibition of RND efflux pump in Pseudomonas aeruginosa isolate P259-96918 assessed as potentiation of minocycline-induced antibacterial activity by measuring minocycline MIC at 8 ug/ml after 18 to 24 hrs by microbroth dilution assay (reference value: 32 ug/ml)
Method in brief: (§2)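 Absolute minocycline MIC taken from checkerboard broth dilution with a fixed 8 μg/mL adjuvant. Inoculum was a 0.5 McFarland saline suspension diluted 1:50 in MHB, incubated 37 °C for 18 h. MIC is the lowest concentration with no growth.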

Pseudomonas aeruginosa [4] = assay: Inhibition of RND efflux pump in Pseudomonas aeruginosa isolate P259-96918 assessed as potentiation of minocycline-induced antibacterial activity at 8 ug/ml after 18 to 24 hrs by checker board assay; method in brief: as §1
Pseudomonas aeruginosa [5] = assay: Inhibition of RND efflux pump in Pseudomonas aeruginosa isolate 100036 assessed as potentiation of minocycline-induced antibacterial activity at 8 ug/ml after 18 to 24 hrs by checker board assay; method in brief: as §1
Pseudomonas aeruginosa [6] = assay: Inhibition of RND efflux pump in Pseudomonas aeruginosa isolate P262-104354 assessed as potentiation of minocycline-induced antibacterial activity by measuring fold reduction in minocycline MIC at 0.25 times antibacterial MIC after 18 to 24 hrs by microbroth dilution assay
Method in brief: as §1, with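 “broth microdilution:” for “in MHB:”, “adjuvant” for “test agent”, “wells,” for “wells, incubated”, “FICI” for “FIC index”, “the two FICs; FICI ≤0.5 is synergy.” for “both FICs.”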

Pseudomonas aeruginosa [7] = assay: Inhibition of RND efflux pump in Pseudomonas aeruginosa isolate 101885 assessed as potentiation of minocycline-induced antibacterial activity at 8 ug/ml after 18 to 24 hrs by checker board assay; method in brief: as §1
Pseudomonas aeruginosa [8] = assay: Antibacterial activity against Pseudomonas aeruginosa isolate P264-104354 after 18 to 24 hrs by microbroth dilution assay; type: functional; method in brief: as §1
[9] = test system: Pseudomonas aeruginosa PAO1; assay: Inhibition of RND efflux pump in Pseudomonas aeruginosa PAO1 assessed as potentiation of doxycycline-induced antibacterial activity by measuring fold reduction in doxycycline MIC at 8 ug/ml after 18 to 24 hrs by microbroth dilution assay relative to doxycycline alone
Method in brief: as §1, with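 “broth microdilution:” for “in MHB:”, “adjuvant” for “test agent”, “wells,” for “wells, incubated”, “FICI” for “FIC index”, “the two FICs; FICI ≤0.5 is synergy.” for “both FICs.”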

Pseudomonas aeruginosa [10] = assay: Antibacterial activity against Pseudomonas aeruginosa isolate 100036 after 18 to 24 hrs by microbroth dilution assay; type: functional; method in brief: as §1
Pseudomonas aeruginosa [11] = assay: Induction of outer membrane permeabilization in Pseudomonas aeruginosa PAO1 assessed as increase in NPN uptake up to 100 secs by fluorescence assay; type: functional
Method in brief: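 Outer membrane permeabilization in PAO1 cells, read as accumulation of 1-N-phenylnaphthylamine (NPN) by fluorescence over a range of compound concentrations. Triton X-100 (1%) and EDTA (10 mM) served as positive controls.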

Pseudomonas aeruginosa [12] = assay: Potentiation of minocycline-induced antibacterial activity against mexAB-oprM/mexCD-oprJ/mexEF-oprN/mexXY/mexJK/opmH deficient Pseudomonas aeruginosa PAO750 after 18 to 24 hrs by microbroth dilution assay; type: functional
[13] = test system: Pseudomonas aeruginosa PAO1; assay: Inhibition of RND efflux pump in Pseudomonas aeruginosa PAO1 assessed as potentiation of chloramphenicol-induced antibacterial activity […] by microbroth dilution assay
Pseudomonas aeruginosa [14] = assay: Potentiation of minocycline-induced antibacterial activity against mexAB-oprM deficient Pseudomonas aeruginosa PAO200 after 18 to 24 hrs by microbroth dilution assay; type: functional
Pseudomonas aeruginosa [15] = assay: Inhibition of RND efflux pump in Pseudomonas aeruginosa isolate P260-97103 assessed as potentiation of minocycline-induced antibacterial activity at 0.25 times antibacterial MIC after 18 to 24 hrs by checker board assay; method in brief: as §1
Pseudomonas aeruginosa [16] = assay: Inhibition of RND efflux pump in Pseudomonas aeruginosa isolate 100036 assessed as potentiation of minocycline-induced antibacterial activity by measuring fold reduction in minocycline MIC at 8 ug/ml after 18 to 24 hrs by microbroth dilution assay
Method in brief: as §1, with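 “broth microdilution:” for “in MHB:”, “adjuvant” for “test agent”, “wells,” for “wells, incubated”, “FICI” for “FIC index”, “the two FICs; FICI ≤0.5 is synergy.” for “both FICs.”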

Enterobacter cloacae [17] = assay: Inhibition of RND efflux pump in Enterobacter cloacae isolate 117029 assessed as potentiation of minocycline-induced antibacterial activity by measuring fold reduction in minocycline MIC at 8 ug/ml after 18 to 24 hrs by microbroth dilution assay; method in brief: as §2
Pseudomonas aeruginosa [18] = assay: Inhibition of RND efflux pump in colistin-resistant Pseudomonas aeruginosa isolate 101243 assessed as potentiation of minocycline-induced antibacterial activity by measuring minocycline MIC at 8 ug/ml after 18 to 24 hrs by microbroth dilution assay (reference value: 32 ug/ml)
Method in brief: as §1, with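 “broth microdilution:” for “in MHB:”, “adjuvant” for “test agent”, “wells,” for “wells, incubated”, “FICI” for “FIC index”, “the two FICs; FICI ≤0.5 is synergy.” for “both FICs.”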

Pseudomonas aeruginosa [19] = assay: Inhibition of RND efflux pump in Pseudomonas aeruginosa isolate P259-96918 assessed as potentiation of minocycline-induced antibacterial activity by measuring fold reduction in minocycline MIC at 8 ug/ml after 18 to 24 hrs by microbroth dilution assay
Method in brief: as §1, with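 “broth microdilution:” for “in MHB:”, “adjuvant” for “test agent”, “wells,” for “wells, incubated”, “FICI” for “FIC index”, “the two FICs; FICI ≤0.5 is synergy.” for “both FICs.”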

Pseudomonas aeruginosa [20] = assay: Inhibition of RND efflux pump in Pseudomonas aeruginosa isolate P262-101856 assessed as potentiation of minocycline-induced antibacterial activity at 8 ug/ml after 18 to 24 hrs by checker board assay; method in brief: as §1
Pseudomonas aeruginosa [21] = assay: Antibacterial activity against Pseudomonas aeruginosa isolate P262-101856 after 18 to 24 hrs by microbroth dilution assay; type: functional
Method in brief: as §1, with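 “broth microdilution:” for “in MHB:”, “adjuvant” for “test agent”, “wells,” for “wells, incubated”, “FICI” for “FIC index”, “the two FICs; FICI ≤0.5 is synergy.” for “both FICs.”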

[22] = test system: Pseudomonas aeruginosa PAO1; assay: Inhibition of RND efflux pump in Pseudomonas aeruginosa PAO1 assessed as potentiation of vancomycin-induced antibacterial activity […] by microbroth dilution assay
Pseudomonas aeruginosa [23] = assay: Inhibition of RND efflux pump in Pseudomonas aeruginosa isolate 100036 assessed as potentiation of minocycline-induced antibacterial activity by measuring minocycline MIC at 8 ug/ml after 18 to 24 hrs by microbroth dilution assay (reference value: 64 ug/ml)
Method in brief: as §1, with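 “broth microdilution:” for “in MHB:”, “adjuvant” for “test agent”, “wells,” for “wells, incubated”, “FICI” for “FIC index”, “the two FICs; FICI ≤0.5 is synergy.” for “both FICs.”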

Pseudomonas aeruginosa [24] = assay: Reduction in flagellum-dependant motility in Pseudomonas aeruginosa PAO1 after 20 hrs by swimming motility test; type: functional
Method in brief: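 PAO1 flagellum-dependent swimming motility on swimming plates containing sub-MIC compound, compared with plates without compound.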

[25] = test system: Pseudomonas aeruginosa PAO1; assay: Inhibition of RND efflux pump in Pseudomonas aeruginosa PAO1 assessed as potentiation of gentamicin-induced antibacterial activity after 18 to 24 hrs by checker board assay; method in brief: as §1
Enterobacter cloacae [26] = assay: Inhibition of RND efflux pump in Enterobacter cloacae isolate 117029 assessed as potentiation of minocycline-induced antibacterial activity by measuring minocycline MIC at 8 ug/ml after 18 to 24 hrs by microbroth dilution assay (reference value: 128 to 256 ug/ml); method in brief: as §2

Structure (SMILES) | MIC (Enterobacter cloacae [1]) | MIC (Pseudomonas aeruginosa [2]) | MIC (Pseudomonas aeruginosa [3]) | fractional inhibitory concentration index (FICI) (Pseudomonas aeruginosa [4]) | fractional inhibitory concentration index (FICI) (Pseudomonas aeruginosa [5]) | fold change (FC) (Pseudomonas aeruginosa [6]) | fractional inhibitory concentration index (FICI) (Pseudomonas aeruginosa [7]) | MIC (Pseudomonas aeruginosa [8]) | fold change (FC) [9] | MIC (Pseudomonas aeruginosa [10]) | Activity (Pseudomonas aeruginosa [11]) | Activity (Pseudomonas aeruginosa [12]) | fractional inhibitory concentration index (FICI) [13] | Activity (Pseudomonas aeruginosa [14]) | fractional inhibitory concentration index (FICI) (Pseudomonas aeruginosa [15]) | fold change (FC) (Pseudomonas aeruginosa [16]) | fold change (FC) (Enterobacter cloacae [17]) | MIC (Pseudomonas aeruginosa [18]) | fold change (FC) (Pseudomonas aeruginosa [19]) | fractional inhibitory concentration index (FICI) (Pseudomonas aeruginosa [20]) | further results
Cl.Cl.Cl.Cl.Cl.Cl.NC[C@H]1O[C@H](O[C@H]2[C@H](OCCCCCCCCCCCCN3CC[C@@H](c4ccc(F)cc4)[C@H](COc4ccc5c(c4)OCO5)C3)[C@@H](O[C@H]3O[C@H](CO)[C@@H](O)[C@H](N)[C@H]3O)[C@H](N)C[C@@H]2N)[C@H](N)C[C@@H]1O | > 32 µg/mL | < 1 µg/mL | 0.5 µg/mL | 0.02 | 0.05 | 8 to 256 | 0.13 | 64 µg/mL | 8 to 64 | 64 µg/mL | Dose-dependent effect | inactive | < 0.1 | inactive | 0.19 | 8 to 256 | 4 to 256 | 1 µg/mL | 8 to 256 | 0.13 | MIC (Pseudomonas aeruginosa [21]): 32 µg/mL; fractional inhibitory concentration index (FICI) [22]: < 0.15; MIC (Pseudomonas aeruginosa [23]): < 0.25 µg/mL; Activity (Pseudomonas aeruginosa [24]): Dose-dependent effect; fractional inhibitory concentration index (FICI) [25]: > 1.5; MIC (Enterobacter cloacae [26]): 4 µg/mL
Cl.Cl.Cl.Cl.Cl.Cl.Cl.NC[C@H]1O[C@H](O[C@H]2[C@H](OCCCCCCCCCCCCN3CCN(Cc4cccc5ccccc45)CC3)[C@@H](O[C@H]3O[C@H](CO)[C@@H](O)[C@H](N)[C@H]3O)[C@H](N)C[C@@H]2N)[C@H](N)C[C@@H]1O | > 32 µg/mL | 0.5 µg/mL | < 0.5 µg/mL | 0.02 | 0.02 | 8 to 256 | 0.05 | 128 µg/mL | 8 to 64 | 256 µg/mL | Dose-dependent effect | inactive | < 0.1 | inactive | 0.25 | 8 to 256 | 4 to 256 | 1 µg/mL | 8 to 256 | 0.09 | MIC (Pseudomonas aeruginosa [21]): 64 µg/mL; fractional inhibitory concentration index (FICI) [22]: < 0.15; MIC (Pseudomonas aeruginosa [23]): 0.5 µg/mL; Activity (Pseudomonas aeruginosa [24]): Dose-dependent effect; fractional inhibitory concentration index (FICI) [25]: > 1.5; MIC (Enterobacter cloacae [26]): 8 µg/mL
NC[C@H]1C[C@H](C(=O)N[C@H](CCc2ccccc2)C(=O)Nc2ccc3ccccc3c2)N(CCCCCCCCCCCCO[C@@H]2[C@@H](O[C@H]3O[C@H](CO)[C@@H](O)[C@H](N)[C@H]3O)[C@H](N)C[C@H](N)[C@H]2O[C@H]2O[C@H](CN)[C@@H](O)C[C@H]2N)C1 | 32 µg/mL (≈ 30.1 µM) | 0.5 µg/mL | < 0.5 µg/mL | 0.03 | 0.06 | 8 to 256 | 0.13 | 8 µg/mL (≈ 7.52 µM) | 8 to 64 | 32 µg/mL (≈ 30.1 µM) | Dose-dependent effect | inactive | < 0.1 | inactive | 0.31 | 8 to 256 | 4 to 256 | 0.5 µg/mL | 8 to 256 | 0.08 | MIC (Pseudomonas aeruginosa [21]): 32 µg/mL (≈ 30.1 µM); fractional inhibitory concentration index (FICI) [22]: < 0.15; MIC (Pseudomonas aeruginosa [23]): < 0.25 µg/mL; Activity (Pseudomonas aeruginosa [24]): Dose-dependent effect; fractional inhibitory concentration index (FICI) [25]: > 1.5; MIC (Enterobacter cloacae [26]): 1 µg/mL
